According to article PMC9532533 (Acta Pharmaceutica Sinica. B, 2022):

Columns and labels:
Pharmacokinetics in mice = format: in vivo, male ICR (CD-1) mice; conditions: male, ICR (CD-1), mouse, plasma; for AUC(0-t) / half-life: po, 10 mg/kg
Method in brief: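 Male ICR (CD-1) mice, n = 3 per route, each given a single dose of test compound: 2 mg/kg i.v. or 10 mg/kg p.o. Plasma drug levels measured by LC/MS/MS, and key PK parameters derived from these concentration data.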

32D KIT^D816V xenografts = experiment: In vivo antitumor efficacy, 32D KIT^D816V xenograft; design: species or system nude mice; conditions: i.g., BID × 12; for mortality and body weight loss: whole period of treatment
[1] = test system: phosphorylation of KIT^D816V and downstream STAT3 and ERK; experiment: Western blot of KIT signaling in 32D KIT^D816V cells; format: cell-based, murine; conditions: 4-h treatment
32D cells = experiment: Antiproliferation assay, normal parent 32D cells; format: cell-based, murine; conditions: Mus musculus, read-out: 32D cells (GI50, nmol/L)
[2] = test system: 32D KIT V559D/V654A cells; experiment: Antiproliferation assay, 32D KIT V559D/V654A cells; format: cell-based, murine; conditions: Mus musculus, read-out: GI50, V559D/V654A
[3] = test system: 32D KIT V559D/N822K cells; experiment: Antiproliferation assay, 32D KIT V559D/N822K cells; format: cell-based, murine; conditions: Mus musculus, read-out: GI50, V559D/N822K
32D KIT V559D cells = experiment: Antiproliferation assay, 32D KIT V559D cells; format: cell-based, murine; conditions: Mus musculus, read-out: GI50, V559D

Row | SMILES | AUC(0-t) (Pharmacokinetics in mice) [ng·h/mL] | half-life (Pharmacokinetics in mice) [h] | suppression of growth of 32D KIT^D816V xenografts (32D KIT^D816V xenografts; high dose group 100 mg/kg) [%] | mortality and body weight loss (32D KIT^D816V xenografts) | inhibition of phosphorylation of KIT^D816V and downstream STAT3 and ERK [1] | bioavailability (Pharmacokinetics in mice; oral, 10 mpk) [%] | GI50 (32D cells) [nmol/L] | TGI (tumor growth inhibition) (32D KIT^D816V xenografts; 20 mg/kg) [%] | TGI (tumor growth inhibition) (32D KIT^D816V xenografts; 40 mg/kg) [%] | GI50 [2] [nM] | GI50 [3] [nM] | GI50 (32D KIT V559D cells) [nM]
1 | COCCn1cc(C#Cc2cc(C(=O)NCc3ccsc3)ccc2C)c2c(N)ncnc21 [Compound 57] | 233 | 1.34 | 50 | no mortality or obvious body weight loss | potent inhibition effects | – | – | – | – | – | – | –
2 | Cc1ccc(C(=O)NCc2ccsc2)cc1C#Cc1cn(C(C)C)c2ncnc(N)c12 [Compound 54] | 1280 | 2.29 | – | no mortality or obvious body weight loss | potent inhibition effects | 29.9 | > 1000 | 45 | 71 | 1.1 | 0.8 | 0.09
3 | CCn1c(=O)c(-c2cc(NC(=O)Nc3ccccc3)c(F)cc2Br)cc2cnc(NC)cc21 [Ripretinib, ripretinib, reference compound] | – | – | – | no mortality or obvious body weight loss | – | – | – | – | – | – | – | –
